Our source for the TGI values is ChEMBL document CHEMBL3272325, “Structure-activity relationships of dimeric Catharanthus alkaloids. 1. Deacetylvinblastine amide (vindesine) sulfate” (J Med Chem, 1978).

As a reminder, the TGI is how far tumour growth fell short of that in controls. High values mean a stronger effect on the tumour, low ones a weaker effect on the tumour.

Structures are written as SMILES.

Holding throughout (format): functional
Common to all, as to conditions: route intraperitoneal

Assay [1] can be described thus: Antitumor activity against mouse Ridgeway osteogenic sarcoma cells allografted in mouse at 0.2 to 0.3 mg/kg/day, ip. A digest of the protocol: (§1)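 Ridgeway osteogenic sarcoma and Gardner lymphosarcoma in mice, with sulfate salts given ip daily on days 1-9. Tumor growth inhibition versus controls scored in bands: +++ = 75-100%, ++ = 50-75%, ± = under 25%.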
The nature of assay [2]: Antitumor activity against mouse Gardner lymphosarcoma cell allografted in mouse at 0.2 to 0.3 mg/kg/day, ip. A digest of the protocol: as §1
The nature of assay [3]: Antitumor activity against mouse Ridgeway osteogenic sarcoma cells allografted in mouse at 1 to 2 mg/kg/day, ip. A digest of the protocol: (§2)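 Sulfate salts given ip on days 1-9 against ROS and GLS in mice; tumor growth scored as percent inhibition versus controls (+++ = 75-100%, ++ = 50-75%, ± = under 25%).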
Assay [4] can be described thus: Antitumor activity against mouse Gardner lymphosarcoma cell allografted in mouse at 1.0 to 2.0 mg/kg/day, ip. A digest of the protocol: as §2

Turning to `CC[C@]1(O)C[C@H]2CN(CCc3c([nH]c4ccccc34)[C@@](C(=O)OC)(c3cc4c(cc3OC)N(C)[C@H]3[C@@](O)(C(=O)NN)[C@H](O)[C@]5(CC)C=CCN6CC[C@]43[C@@H]65)C2)C1`, the TGI in assay [1] and in assay [2] was 75% in each case.
Consider `CC[C@]1(O)C[C@@H]2C[C@H](c3cc4c(cc3OC)N(C)[C@H]3[C@@](O)(C(N)=O)[C@H](O)[C@]5(CC)C=CCN6CC[C@]43[C@@H]65)c3[nH]c4ccccc4c3CCN(C2)C1.O=S(=O)(O)O`, for which the tumour growth inhibition (TGI) in assay [3] and in assay [4] was less than 25% throughout.
